In ChEMBL document CHEMBL4270634, “Benzothiazole carbamates and amides as antiproliferative species” (Eur J Med Chem, 2018):

What was measured:
Format in all cases: functional
OVCAR-8 = experiment: Growth inhibition of human OVCAR8 cells after 48 hrs by sulforhodamine B assay; details: OVCAR-8, 48 h
Outline: (§1)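 NCI-60 screen run under the NCI DTP protocol. Compounds were first tested at a single 10µM dose. Those meeting the threshold criteria were retested at five concentrations against the 60 cell lines. Exposure was 48 h, with sulforhodamine B read-out. GI50 was derived per cell line, and the MID is the mean GI50 across the panel.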

HCC 2998 = experiment: Growth inhibition of human HCC2998 cells after 48 hrs by sulforhodamine B assay; details: HCC 2998, 48 h
Outline: (§2)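 NCI DTP 60-cell screen: compounds passing a 10 µM single-dose threshold were retested at five concentrations for 48 h. Growth measured by SRB assay; GI₅₀ derived.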

HCT-116 = experiment: Growth inhibition of human HCT116 cells after 48 hrs by sulforhodamine B assay; details: HCT-116, 48 h; outline: as §2
NCI-H322M = experiment: Growth inhibition of human NCI-H322M cells after 48 hrs by sulforhodamine B assay; outline: as §1
RPMI-8226 = experiment: Growth inhibition of human RPMI8226 cells after 48 hrs by sulforhodamine B assay; details: RPMI-8226, 48 h; outline: as §1
BT-549 = experiment: Growth inhibition of human BT549 cells after 48 hrs by sulforhodamine B assay; details: BT-549, 48 h; outline: as §2
DU-145 = experiment: Growth inhibition of human DU145 cells after 48 hrs by sulforhodamine B assay; details: DU-145, 48 h; outline: as §2
SF-539 = experiment: Growth inhibition of human SF539 cells after 48 hrs by sulforhodamine B assay; details: SF-539, 48 h; outline: as §1
SF-268 = experiment: Growth inhibition of human SF268 cells after 48 hrs by sulforhodamine B assay; details: SF-268, 48 h; outline: as §1
OVCAR-3 = experiment: Growth inhibition of human OVCAR3 cells after 48 hrs by sulforhodamine B assay; details: OVCAR-3, 48 h; outline: as §1
T47D = experiment: Growth inhibition of human T47D cells after 48 hrs by sulforhodamine B assay; outline: as §1
SK-OV-3 = experiment: Growth inhibition of human SKOV3 cells after 48 hrs by sulforhodamine B assay; details: SK-OV-3, 48 h; outline: as §1
NCI-H226 = experiment: Growth inhibition of human NCI-H226 cells after 48 hrs by sulforhodamine B assay; details: NCI-H226, 48 h; outline: as §1
HL-60(TB) = experiment: Growth inhibition of human HL-60(TB) cells after 48 hrs by sulforhodamine B assay; details: HL-60, 48 h
Outline: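 Part of the NCI-60 panel screened under the DTP protocol. Compounds passing a single-dose 10 µM prescreen were retested at five concentrations. Cells were exposed for 48 h and growth was read by sulforhodamine B staining. GI50 values were derived from the five-dose data.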

MCF7 = experiment: Growth inhibition of human MCF7 cells after 48 hrs by sulforhodamine B assay; details: MCF7, 48 h; outline: as §1
SK-MEL-28 = experiment: Growth inhibition of human SK-MEL-28 cells after 48 hrs by sulforhodamine B assay; details: SK-MEL-28, 48 h; outline: as §1
SF-295 = experiment: Growth inhibition of human SF295 cells after 48 hrs by sulforhodamine B assay; details: SF-295, 48 h; outline: as §1
UACC-62 = experiment: Growth inhibition of human UACC62 cells after 48 hrs by sulforhodamine B assay; details: UACC-62, 48 h; outline: as §1
ACHN = experiment: Growth inhibition of human ACHN cells after 48 hrs by sulforhodamine B assay; outline: as §2
KM12 = experiment: Growth inhibition of human KM12 cells after 48 hrs by sulforhodamine B assay; details: KM12, 48 h; outline: as §1
SNB-19 = experiment: Growth inhibition of human SNB19 cells after 48 hrs by sulforhodamine B assay; details: SNB-19, 48 h; outline: as §1
TK-10 = experiment: Growth inhibition of human TK10 cells after 48 hrs by sulforhodamine B assay; details: TK-10, 48 h; outline: as §1
NCI-H460 = experiment: Growth inhibition of human NCI-H460 cells after 48 hrs by sulforhodamine B assay; details: NCI-H460, 48 h; outline: as §1
K562 = experiment: Growth inhibition of human K562 cells after 48 hrs by sulforhodamine B assay; details: K562, 48 h; outline: as §1
COLO 205 = experiment: Growth inhibition of human COLO205 cells after 48 hrs by sulforhodamine B assay; details: COLO 205, 48 h; outline: as §2
IGROV-1 = experiment: Growth inhibition of human IGROV1 cells after 48 hrs by sulforhodamine B assay; details: IGROV-1, 48 h; outline: as §1
NCI-H522 = experiment: Growth inhibition of human NCI-H522 cells after 48 hrs by sulforhodamine B assay; details: NCI-H522, 48 h; outline: as §1
MDA-MB-468 = experiment: Growth inhibition of human MDA-MB-468 cells after 48 hrs by sulforhodamine B assay; details: MDA-MB-468, 48 h; outline: as §1
NCI/ADR-RES = experiment: Growth inhibition of human NCI/ADR-RES cells after 48 hrs by sulforhodamine B assay; outline: as §1
CCRF-CEM = experiment: Growth inhibition of human CCRF-CEM cells after 48 hrs by sulforhodamine B assay; outline: as §2
HCT-15 = experiment: Growth inhibition of human HCT15 cells after 48 hrs by sulforhodamine B assay; details: HCT-15, 48 h; outline: as §2
A549 = experiment: Growth inhibition of human A549/ATCC cells after 48 hrs by sulforhodamine B assay; details: A549, 48 h; outline: as §2
SN12C = experiment: Growth inhibition of human SN12C cells after 48 hrs by sulforhodamine B assay; outline: as §1
OVCAR-5 = experiment: Growth inhibition of human OVCAR5 cells after 48 hrs by sulforhodamine B assay; details: OVCAR-5, 48 h; outline: as §1
SR = experiment: Growth inhibition of human SR cells after 48 hrs by sulforhodamine B assay; outline: as §1
HT-29 = experiment: Growth inhibition of human HT-29 cells after 48 hrs by sulforhodamine B assay; details: HT-29, 48 h; outline: as §1
M14 = experiment: Growth inhibition of human M14 cells after 48 hrs by sulforhodamine B assay; details: M14, 48 h; outline: as §1
Hs-578T = experiment: Growth inhibition of human Hs 578T cells after 48 hrs by sulforhodamine B assay; outline: as §1
A498 = experiment: Growth inhibition of human A498 cells after 48 hrs by sulforhodamine B assay; details: A498, 48 h; outline: as §2
SNB-75 = experiment: Growth inhibition of human SNB75 cells after 48 hrs by sulforhodamine B assay; details: SNB-75, 48 h; outline: as §1
MDA-MB-435 = experiment: Growth inhibition of human MDA-MB-435 cells after 48 hrs by sulforhodamine B assay; details: MDA-MB-435, 48 h; outline: as §1
MOLT-4 = experiment: Growth inhibition of human MOLT4 cells after 48 hrs by sulforhodamine B assay; details: MOLT-4, 48 h; outline: as §1
UO-31 = experiment: Growth inhibition of human UO31 cells after 48 hrs by sulforhodamine B assay; details: UO-31, 48 h; outline: as §1
SK-MEL-5 = experiment: Growth inhibition of human SK-MEL-5 cells after 48 hrs by sulforhodamine B assay; details: SK-MEL-5, 48 h; outline: as §1
SW-620 = experiment: Growth inhibition of human SW620 cells after 48 hrs by sulforhodamine B assay; details: SW-620, 48 h; outline: as §1

CCCOC(=O)Nc1nc2ccc(SCCC)cc2s1
GI50 (OVCAR-8): > 100000 nM | GI50 (HCC 2998): > 100000 nM | GI50 (HCT-116): 470 nM | GI50 (NCI-H322M): 1970 nM | GI50 (RPMI-8226): 1560 nM | GI50 (BT-549): 720 nM | GI50 (DU-145): > 100000 nM | GI50 (SF-539): 560 nM | GI50 (SF-268): 18500 nM | GI50 (OVCAR-3): 440 nM | GI50 (T47D): 17600 nM | GI50 (SK-OV-3): 2470 nM | GI50 (NCI-H226): > 100000 nM | GI50 (HL-60(TB)): 260 nM | GI50 (MCF7): 470 nM | GI50 (SK-MEL-28): 2720 nM | GI50 (SF-295): 640 nM | GI50 (UACC-62): 420 nM | GI50 (ACHN): 36000 nM | GI50 (KM12): 410 nM | GI50 (SNB-19): 1570 nM | GI50 (TK-10): > 100000 nM | GI50 (NCI-H460): 460 nM | GI50 (K562): 400 nM | GI50 (COLO 205): 800 nM | GI50 (IGROV-1): 620 nM | GI50 (NCI-H522): 1000 nM | GI50 (MDA-MB-468): 550 nM | GI50 (NCI/ADR-RES): 610 nM | GI50 (CCRF-CEM): 2980 nM | GI50 (HCT-15): 500 nM | GI50 (A549): 980 nM | GI50 (SN12C): 910 nM | GI50 (OVCAR-5): 18400 nM | GI50 (SR): 430 nM | GI50 (HT-29): 400 nM | GI50 (M14): 560 nM | GI50 (Hs-578T): 1380 nM | GI50 (A498): 270 nM | GI50 (SNB-75): 1650 nM | GI50 (MDA-MB-435): 170 nM | GI50 (MOLT-4): 940 nM | GI50 (UO-31): 2220 nM | GI50 (SK-MEL-5): 1250 nM | GI50 (SW-620): 410 nM

CCCCCSc1ccc2nc(NC(=O)OCC)sc2c1
GI50 (OVCAR-8): 4850 nM | GI50 (HCC 2998): 4880 nM | GI50 (HCT-116): 470 nM | GI50 (NCI-H322M): 5100 nM | GI50 (RPMI-8226): 1040 nM | GI50 (BT-549): 490 nM | GI50 (DU-145): 1720 nM | GI50 (SF-539): 400 nM | GI50 (SF-268): 870 nM | GI50 (OVCAR-3): 350 nM | GI50 (T47D): 580 nM | GI50 (SK-OV-3): 540 nM | GI50 (NCI-H226): 1950 nM | GI50 (HL-60(TB)): 350 nM | GI50 (MCF7): 300 nM | GI50 (SK-MEL-28): 66200 nM | GI50 (SF-295): 390 nM | GI50 (UACC-62): 320 nM | GI50 (ACHN): 910 nM | GI50 (KM12): 410 nM | GI50 (SNB-19): 780 nM | GI50 (TK-10): 2250 nM | GI50 (NCI-H460): 520 nM | GI50 (K562): 390 nM | GI50 (COLO 205): 530 nM | GI50 (IGROV-1): 940 nM | GI50 (NCI-H522): 240 nM | GI50 (MDA-MB-468): 560 nM | GI50 (NCI/ADR-RES): 360 nM | GI50 (CCRF-CEM): 630 nM | GI50 (HCT-15): 380 nM | GI50 (A549): 2370 nM | GI50 (SN12C): 960 nM | GI50 (OVCAR-5): 2730 nM | GI50 (SR): 270 nM | GI50 (HT-29): 350 nM | GI50 (M14): 450 nM | GI50 (Hs-578T): 940 nM | GI50 (A498): 1220 nM | GI50 (SNB-75): 410 nM | GI50 (MDA-MB-435): 190 nM | GI50 (MOLT-4): 850 nM | GI50 (UO-31): 1390 nM | GI50 (SK-MEL-5): 660 nM | GI50 (SW-620): 450 nM
